Results: ChEMBL document CHEMBL4130482, “Synthesis and Antimicrobial Evaluation of Fire Ant Venom Alkaloid Based 2-Methyl-6-alkyl-Δ1,6-piperideines” (J Nat Prod, 2017)
Values after ≈ are worked out from the molar mass of the structure shown. Active and inactive are the calls of the source. The rule behind the calls is not given here.

Columns and labels:
Aspergillus fumigatus = assay: Antimicrobial activity against Aspergillus fumigatus ATCC 204305 at 20 ug/ml after 48 hrs by CLSI method; type: functional, organism-based
Staphylococcus aureus = assay: Antimicrobial activity against methicillin-resistant Staphylococcus aureus ATCC 1708 at 20 ug/ml by CLSI method; type: functional, organism-based
Escherichia coli = assay: Antimicrobial activity against Escherichia coli ATCC 2452 at 20 ug/ml by CLSI method; type: functional, organism-based
Pseudomonas aeruginosa = assay: Antimicrobial activity against Pseudomonas aeruginosa ATCC 2108 at 20 ug/ml by CLSI method; type: functional, organism-based
Cryptococcus neoformans = assay: Antimicrobial activity against Cryptococcus neoformans ATCC 90113 after 72 hrs by CLSI method; type: functional, organism-based; details: ATCC 90113, 72 h
How it was run: (§1)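 Antifungal susceptibility was tested by a modified CLSI (formerly NCCLS) broth method. Strains were C. neoformans ATCC 90113, C. albicans ATCC 90028, and A. fumigatus ATCC 204305, obtained from ATCC. Amphotericin B served as the positive control.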

Candida albicans [1] = assay: Antimicrobial activity against Candida albicans ATCC 90028 after 48 hrs by CLSI method; type: functional, organism-based; how it was run: as §1
Enterococcus faecium [2] = assay: Antimicrobial activity against vancomycin-resistant Enterococcus faecium ATCC 700221 by CLSI method; type: functional, organism-based
How it was run: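 VRE E. faecium ATCC 700221 strain, tested by a modified CLSI susceptibility method. Methicillin and vancomycin served as positive controls. The read-outs were 50% growth inhibition (IC50) and minimum inhibitory concentration (MIC).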

Leishmania donovani [3] = assay: Antileishmanial activity against promastigote form of Leishmania donovani after 72 hrs by Alamar blue assay; type: functional, organism-based
How it was run: (§2)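 Alamar Blue viability assay on L. donovani promastigotes, axenic amastigotes, THP1-cell amastigotes, and T. brucei trypomastigotes. Organisms at 2 × 10^6 cells/mL were exposed to serially diluted compounds for 72 h at 26 °C. IC50 and IC90 were determined. Test compounds were run up to 10 μg/mL. Values are means with standard deviations from two independent experiments, each in duplicate.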

Leishmania donovani [4] = assay: Antileishmanial activity against […] amastigote form of Leishmania donovani after 72 hrs by Alamar blue assay; type: functional, organism-based; how it was run: as §2
Leishmania donovani [5] = assay: Antileishmanial activity against amastigote form of Leishmania donovani infected in human THP1 cells after 72 hrs by Alamar blue assay; type: functional, organism-based; details: THP-1, 72 h; how it was run: as §2
Trypanosoma brucei = assay: Antitrypanosomal activity against trypomastigote form of Trypanosoma brucei after 72 hrs by Alamar blue assay; type: functional, organism-based; how it was run: as §2
[6] = (§3) Cytotoxicity against human THP1 cells; type: cell-based, THP-1; details: human, THP-1 cells
How it was run: (§4)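 Human THP-1 cells were exposed to test compounds at up to 10 μg/mL. Values are from two independent experiments, each with two replicates.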

THP-1 = assay: as §3; type: cell-based; details: Homo sapiens, THP-1; how it was run: as §4
Enterococcus faecium [7] = assay: Antimicrobial activity against vancomycin-resistant Enterococcus faecium ATCC 700221 at 20 ug/ml by CLSI method; type: functional, organism-based
Candida albicans [8] = assay: Antimicrobial activity against Candida albicans ATCC 90028 at 20 ug/ml after 48 hrs by CLSI method; type: functional, organism-based
Enterococcus faecium [9] = assay: Antimicrobial activity against vancomycin-resistant Enterococcus faecium ATCC 700221 at 2 ug/ml by CLSI method; type: functional, organism-based

Compound	Activity (Aspergillus fumigatus)	Activity (Staphylococcus aureus)	Activity (Escherichia coli)	Activity (Pseudomonas aeruginosa)	IC50 (Cryptococcus neoformans) [µg/mL]	MIC (Cryptococcus neoformans) [µg/mL]	IC50 (Candida albicans [1]; ATCC 90028, 48 h) [µg/mL]	MIC (Candida albicans [1]; ATCC 90028, 48 h) [µg/mL]	IC50 (Leishmania donovani [3]) [µg/mL]	IC90 (Leishmania donovani [3]) [µg/mL]	IC50 (Leishmania donovani [4]) [µg/mL]	IC90 (Leishmania donovani [4]) [µg/mL]	IC50 (Leishmania donovani [5]) [µg/mL]	IC90 (Leishmania donovani [5]) [µg/mL]	IC50 (Trypanosoma brucei) [µg/mL]	IC90 (Trypanosoma brucei) [µg/mL]	IC90 [6] [µg/mL]	IC50 (THP-1) [µg/mL]	Activity (Enterococcus faecium [7])	other results
CCCCCCCCCCCCCCCC1=NC(C)CCC1 (configuration not stated)	inactive	inactive	inactive	inactive	6.6 (≈ 21.5 µM)	10 (≈ 32.5 µM)	12.4 (≈ 40.3 µM)	20 (≈ 65 µM)	5.7 (≈ 18.5 µM)	7.9 (≈ 25.7 µM)	> 10	> 10	3.1 (≈ 10.1 µM)	> 10	2.7 (≈ 8.78 µM)	3.6 (≈ 11.7 µM)	> 10	> 10	–	IC50 (Enterococcus faecium [2]): 19.4 µg/mL (≈ 63.1 µM); MIC (Enterococcus faecium [2]): 20 µg/mL (≈ 65 µM)
CCCCCCCCCCCCCCC1=NC(C)CCC1 (configuration not stated)	inactive	inactive	inactive	inactive	8.3 (≈ 28.3 µM)	13.3 (≈ 45.3 µM)	17.1 (≈ 58.3 µM)	–	6.7 (≈ 22.8 µM)	9 (≈ 30.7 µM)	> 10	> 10	3.4 (≈ 11.6 µM)	8.8 (≈ 30 µM)	4 (≈ 13.6 µM)	6.8 (≈ 23.2 µM)	> 10	> 10	inactive	MIC (Candida albicans [1]): inactive
CCCCCCCCCCCCCCCCC1=NC(C)CCC1 (configuration not stated)	inactive	inactive	inactive	inactive	9.9 (≈ 30.8 µM)	20 (≈ 62.2 µM)	–	–	5 (≈ 15.5 µM)	8.3 (≈ 25.8 µM)	> 10	> 10	> 10	> 10	3.5 (≈ 10.9 µM)	6.5 (≈ 20.2 µM)	> 10	> 10	inactive	Activity (Candida albicans [8]): inactive
C[C@@H]1[C@H](O)[C@@H](C)/C=C/C=C/C=C/C=C/C=C/C=C/C=C/[C@H](O[C@@H]2O[C@H](C)[C@@H](O)[C@H](N)[C@@H]2O)C[C@@H]2O[C@](O)(C[C@@H](O)C[C@@H](O)[C@H](O)CC[C@@H](O)C[C@@H](O)CC(=O)O[C@H]1C)C[C@H](O)[C@H]2C(=O)O [AMPHOTERICIN B]	–	–	–	–	< 0.1	0.1 (≈ 0.108 µM)	< 0.1	0.1 (≈ 0.108 µM)	0.2 (≈ 0.216 µM)	0.5 (≈ 0.541 µM)	0.9 (≈ 0.974 µM)	1.4 (≈ 1.52 µM)	0.2 (≈ 0.216 µM)	0.4 (≈ 0.433 µM)	–	–	> 2	> 2	–	Activity (Enterococcus faecium [9]): inactive
NCCCC(N)(C(=O)O)C(F)F (configuration not stated) [EFLORNITHINE]	–	–	–	–	–	–	–	–	–	–	–	–	–	–	6.1 (≈ 33.5 µM)	12.1 (≈ 66.4 µM)	–	–	–	–
